Laboratory results from ChEMBL document CHEMBL5058577, “EUbOPEN Chemogenomics Library 2 (Multiplex)” (2022).

System: Fibroblast
Test: Multiplex assay against human fibroblast
Assay type: toxicity, cell-based
Summary of the method: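 Tubulin, mitochondrial-mass and membrane-permeability phenotypes are per cents of healthy-nucleus cells. Cells were gated by CellPathfinder machine learning into Hoechst high-intensity objects or normal cells, normal cells into healthy, pyknosed or fragmented nuclei, and pyknosed cells into mitotic or apoptotic. Before that, live cells stained at seeding with Hoechst33342, BioTracker Green Microtubule Cytoskeleton Dye, MitoTracker Red and Annexin V Alexa Fluor 680 were imaged on a CQ1 microscope at 37°C and 5% CO2 after compound addition.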

[1] = 12 h, 1 µM, compound concentration 1 uM, replicate 1
[2] = 12 h, 1 µM, compound concentration 1 uM, replicate 2
[3] = 12 h, 10 µM, compound concentration 10 uM, replicate 1
[4] = 12 h, 10 µM, compound concentration 10 uM, replicate 2
[5] = 24 h, 1 µM, compound concentration 1 uM, replicate 1
[6] = 24 h, 1 µM, compound concentration 1 uM, replicate 2
[7] = 24 h, 10 µM, compound concentration 10 uM, replicate 1
[8] = 24 h, 10 µM, compound concentration 10 uM, replicate 2
[9] = 48 h, 1 µM, compound concentration 1 uM, replicate 1
[10] = 48 h, 1 µM, compound concentration 1 uM, replicate 2
[11] = 48 h, 10 µM, compound concentration 10 uM, replicate 1
[12] = 48 h, 10 µM, compound concentration 10 uM, replicate 2

O=C(O)c1cc2ccccc2c(Cc2c(O)c(C(=O)O)cc3ccccc23)c1O [PAMOIC ACID]
Population Apoptotic (%) [1]: 54%
Population Fragmented Nuclei (%) [1]: 10%
Population Healthy Nuclei (%) [1]: 81%
Population Hoechst High Intensity Objects (%) [1]: 2%
Population Membrane Permeable-Phenotype (%) [1]: 0%
Population Mitochondria Different-Phenotype (%) [1]: 2%
Population Mitotic Cells (%) [1]: 45%
Population Normal (%) [1]: 97%
Population Pyknosed Nuclei (%) [1]: 7%
Population Tubulin-Different-Phenotype (%) [1]: 20%
Total Cell Count [1]: 147
Population Apoptotic (%) [2]: 32%
Population Fragmented Nuclei (%) [2]: 23%
Population Healthy Nuclei (%) [2]: 56%
Population Hoechst High Intensity Objects (%) [2]: 6%
Population Membrane Permeable-Phenotype (%) [2]: 6%
Population Mitochondria Different-Phenotype (%) [2]: 8%
Population Mitotic Cells (%) [2]: 67%
Population Normal (%) [2]: 93%
Population Pyknosed Nuclei (%) [2]: 19%
Population Tubulin-Different-Phenotype (%) [2]: 34%
Total Cell Count [2]: 154
Population Apoptotic (%) [3]: 40%
Population Fragmented Nuclei (%) [3]: 7%
Population Healthy Nuclei (%) [3]: 80%
Population Hoechst High Intensity Objects (%) [3]: 4%
Population Membrane Permeable-Phenotype (%) [3]: 1%
Population Mitochondria Different-Phenotype (%) [3]: 5%
Population Mitotic Cells (%) [3]: 60%
Population Normal (%) [3]: 95%
Population Pyknosed Nuclei (%) [3]: 11%
Population Tubulin-Different-Phenotype (%) [3]: 23%
Total Cell Count [3]: 132
Population Apoptotic (%) [4]: 37%
Population Fragmented Nuclei (%) [4]: 24%
Population Healthy Nuclei (%) [4]: 51%
Population Membrane Permeable-Phenotype (%) [4]: 3%
Population Mitochondria Different-Phenotype (%) [4]: 3%
Population Mitotic Cells (%) [4]: 62%
Population Pyknosed Nuclei (%) [4]: 24%
Population Tubulin-Different-Phenotype (%) [4]: 51%
Total Cell Count [4]: 156
Population Apoptotic (%) [5]: 33%
Population Fragmented Nuclei (%) [5]: 10%
Population Healthy Nuclei (%) [5]: 86%
Population Hoechst High Intensity Objects (%) [5]: 3%
Population Membrane Permeable-Phenotype (%) [5]: 0%
Population Mitochondria Different-Phenotype (%) [5]: 2%
Population Mitotic Cells (%) [5]: 66%
Population Normal (%) [5]: 96%
Population Pyknosed Nuclei (%) [5]: 4%
Population Tubulin-Different-Phenotype (%) [5]: 17%
Total Cell Count [5]: 156
Population Apoptotic (%) [6]: 32%
Population Fragmented Nuclei (%) [6]: 23%
Population Healthy Nuclei (%) [6]: 58%
Population Hoechst High Intensity Objects (%) [6]: 6%
Population Membrane Permeable-Phenotype (%) [6]: 9%
Population Mitochondria Different-Phenotype (%) [6]: 11%
Population Mitotic Cells (%) [6]: 68%
Population Normal (%) [6]: 93%
Population Pyknosed Nuclei (%) [6]: 18%
Population Tubulin-Different-Phenotype (%) [6]: 39%
Total Cell Count [6]: 147
Population Apoptotic (%) [7]: 50%
Population Fragmented Nuclei (%) [7]: 8%
Population Healthy Nuclei (%) [7]: 77%
Population Hoechst High Intensity Objects (%) [7]: 2%
Population Membrane Permeable-Phenotype (%) [7]: 1%
Population Mitochondria Different-Phenotype (%) [7]: 1%
Population Mitotic Cells (%) [7]: 50%
Population Normal (%) [7]: 97%
Population Pyknosed Nuclei (%) [7]: 13%
Population Tubulin-Different-Phenotype (%) [7]: 20%
Total Cell Count [7]: 138
Population Apoptotic (%) [8]: 40%
Population Fragmented Nuclei (%) [8]: 34%
Population Healthy Nuclei (%) [8]: 52%
Population Hoechst High Intensity Objects (%) [8]: 5%
Population Membrane Permeable-Phenotype (%) [8]: 3%
Population Mitochondria Different-Phenotype (%) [8]: 5%
Population Mitotic Cells (%) [8]: 59%
Population Normal (%) [8]: 94%
Population Tubulin-Different-Phenotype (%) [8]: 39%
Total Cell Count [8]: 170
Population Apoptotic (%) [9]: 25%
Population Fragmented Nuclei (%) [9]: 12%
Population Healthy Nuclei (%) [9]: 79%
Population Hoechst High Intensity Objects (%) [9]: 4%
Population Membrane Permeable-Phenotype (%) [9]: 0%
Population Mitochondria Different-Phenotype (%) [9]: 2%
Population Mitotic Cells (%) [9]: 75%
Population Normal (%) [9]: 95%
Population Pyknosed Nuclei (%) [9]: 8%
Population Tubulin-Different-Phenotype (%) [9]: 23%
Total Cell Count [9]: 155
Population Apoptotic (%) [10]: 38%
Population Fragmented Nuclei (%) [10]: 23%
Population Healthy Nuclei (%) [10]: 58%
Population Hoechst High Intensity Objects (%) [10]: 3%
Population Membrane Permeable-Phenotype (%) [10]: 9%
Population Mitochondria Different-Phenotype (%) [10]: 8%
Population Mitotic Cells (%) [10]: 61%
Population Normal (%) [10]: 96%
Population Pyknosed Nuclei (%) [10]: 17%
Population Tubulin-Different-Phenotype (%) [10]: 44%
Total Cell Count [10]: 152
Population Apoptotic (%) [11]: 50%
Population Fragmented Nuclei (%) [11]: 19%
Population Healthy Nuclei (%) [11]: 72%
Population Hoechst High Intensity Objects (%) [11]: 5%
Population Membrane Permeable-Phenotype (%) [11]: 2%
Population Mitochondria Different-Phenotype (%) [11]: 5%
Population Mitotic Cells (%) [11]: 50%
Population Normal (%) [11]: 94%
Population Pyknosed Nuclei (%) [11]: 7%
Population Tubulin-Different-Phenotype (%) [11]: 29%
Total Cell Count [11]: 136
Population Apoptotic (%) [12]: 60%
Population Fragmented Nuclei (%) [12]: 32%
Population Healthy Nuclei (%) [12]: 60%
Population Hoechst High Intensity Objects (%) [12]: 3%
Population Membrane Permeable-Phenotype (%) [12]: 3%
Population Mitochondria Different-Phenotype (%) [12]: 1%
Population Mitotic Cells (%) [12]: 40%
Population Normal (%) [12]: 96%
Population Pyknosed Nuclei (%) [12]: 6%
Population Tubulin-Different-Phenotype (%) [12]: 28%
Total Cell Count [12]: 156
